Tests used:
Rattus norvegicus [1] = test: Effect evaluated in vivo on 5-HTP accumulation in limbic system after subcutaneous administration; type: functional; details: sc
Summary of the method: (§1)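 Male Sprague-Dawley rats (200–300 g) were pretreated with reserpine 5 mg/kg sc 18 h beforehand. Test drug was given at neutral pH, 5 mL/kg. Aromatic amino acid decarboxylase was blocked with NSD 1015. 5-HTP in the dissected brain region was assayed by HPLC with electrochemical detection.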

Rattus norvegicus [2] = test: Effect evaluated in vivo on 5-HTP accumulation in limbic system at a dose 0.78 umol/kg (s.c.); type: functional; summary of the method: as §1
Rattus norvegicus [3] = test: Effect evaluated in vivo on 5-HTP accumulation in rats limbic system at a dose 50 umol/kg (s.c.); type: functional
Summary of the method: (§2)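 Male Sprague-Dawley rats (200–300 g) were pretreated with reserpine 5 mg/kg sc 18 h before. Test compound was given sc at 5 mL/kg in neutral solution. 5-HT synthesis rate was indexed by […] 5-HTP accumulation after decarboxylase inhibition with NSD 1015, measured by HPLC-electrochemical detection. Dose-response used 4–6 dose levels, n = 4.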

Rattus norvegicus [4] = test: Effect evaluated in vivo on 5-HTP accumulation in corpus striatum at a dose 0.78 umol/kg (s.c.); type: functional; summary of the method: as §1
Rattus norvegicus [5] = test: Effect evaluated in vivo on 5-HTP accumulation in NE-rich hemispheres at a 50 dose uM/kg(sc); type: functional; summary of the method: as §1
Rattus norvegicus [6] = test: Effect evaluated in vivo on 5-HTP accumulation in corpus striatum after subcutaneous administration; type: functional; details: sc; summary of the method: as §1
D(2) dopamine receptor = D(2) dopamine receptor (Rattus norvegicus, UniProt P61169); test: Inhibitory activity against Dopamine receptor D2 in rats using [3H]spiperone as radioligand
Summary of the method: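 Rat striatal membranes in 50 mM potassium phosphate buffer pH 7.4 were incubated with 0.5 nM [3H]spiperone for 10 min at 37 °C. Specific binding was defined with 10 μM 6,7-ADTN.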

Rattus norvegicus [7] = test: Effect evaluated in vivo on 5-HTP accumulation in corpus striatum at a dose 0.80 umol/kg (p.o.); type: functional; summary of the method: as §1
Rattus norvegicus [8] = test: Effect evaluated in vivo on 5-HTP accumulation in limbic system at a dose 12.5 umol/kg (p.o.); type: functional
Summary of the method: (§3)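 Oral dosing in male Sprague-Dawley rats (200–300 g) pretreated with reserpine 5 mg/kg sc 18 h before. After decarboxylase inhibition with NSD 1015, brain 5-HTP or dopa accumulation (HPLC-electrochemical detection) indexed 5-HT synthesis, DA synthesis (limbic) or NE synthesis (hemispheres, mainly cortex).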

Rattus norvegicus [9] = test: Effect evaluated in vivo on 5-HTP accumulation in corpus striatum after perioral administration; type: functional; summary of the method: as §1
Rattus norvegicus [10] = test: Effect evaluated in vivo on 5-HTP accumulation in limbic system at a dose 0.80 umol/kg (p.o.); type: functional; summary of the method: as §3
Rattus norvegicus [11] = test: Effect evaluated in vivo on 5-HTP accumulation synthesis in NE-rich hemispheres after perioral administration; type: functional; summary of the method: as §3
Rattus norvegicus [12] = test: The compound was tested in vivo for locomotor activity in rats at 50 umol/kg after perioral administration; type: functional
Summary of the method: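 Reserpine-pretreated rats (5 mg/kg sc, 18 h before) received test compound orally. Photocell motility counts were accumulated over 30 min, and gross behaviour, including 5-HT syndrome, was observed.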

Rattus norvegicus [13] = test: Effect evaluated in vivo on NE synthesis in NE-rich hemispheres after subcutaneous administration; type: functional; details: sc
Summary of the method: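 Rats pretreated with reserpine 5 mg/kg sc 18 h before received test compound sc at 5 mL/kg in neutral solution. After decarboxylase inhibition with NSD 1015, dopa accumulation in hemispheres (mainly cortex) was measured by HPLC-electrochemical detection as an index of NE synthesis. Dose-response used 4–6 dose levels, n = 4.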

Rattus norvegicus [14] = test: Effect evaluated in vivo on 5-HTP accumulation in NE-rich hemispheres at a 12.5 dose uM/kg(po); type: functional; summary of the method: as §1
Rattus norvegicus [15] = test: Effect evaluated in vivo on 5-HTP accumulation in limbic system at a dose 3.1 umol/kg (s.c.); type: functional; summary of the method: as §2
Rattus norvegicus [16] = test: Effect evaluated in vivo on 5-HTP accumulation in limbic system at a dose 50 umol/kg (p.o.); type: functional; summary of the method: as §3
Rattus norvegicus [17] = test: Effect evaluated in vivo on 5-HTP accumulation in limbic system at a dose 12.5 umol/kg (s.c.); type: functional; summary of the method: as §2
Rattus norvegicus [18] = test: The compound was tested in vivo for locomotor activity in rats at 50 umol/kg after subcutaneous administration; type: functional
Summary of the method: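 Male Sprague-Dawley rats received reserpine 5 mg/kg sc in the neck 18 h before testing. Test compound was given sc in the neck (n = 4). Rats were placed singly in photocell motility meters immediately after dosing, and counts were accumulated over 30 min (tests 9 a.m.–1 p.m.). Gross behaviour, including 5-HT syndrome, was observed throughout.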

Rattus norvegicus [19] = test: Effect evaluated in vivo on 5-HTP accumulation in NE-rich hemispheres at a 0.78 dose uM/kg(sc); type: functional; summary of the method: as §1
[20] = molecular target: T1, 5-hydroxytryptamine receptor 1A (Rattus norvegicus, UniProt P19327); test: Inhibitory activity against 5-hydroxytryptamine 1A receptor in rats, using [3H]8-OH-DPAT as radioligand
T1 sequence (P19327 whole entry): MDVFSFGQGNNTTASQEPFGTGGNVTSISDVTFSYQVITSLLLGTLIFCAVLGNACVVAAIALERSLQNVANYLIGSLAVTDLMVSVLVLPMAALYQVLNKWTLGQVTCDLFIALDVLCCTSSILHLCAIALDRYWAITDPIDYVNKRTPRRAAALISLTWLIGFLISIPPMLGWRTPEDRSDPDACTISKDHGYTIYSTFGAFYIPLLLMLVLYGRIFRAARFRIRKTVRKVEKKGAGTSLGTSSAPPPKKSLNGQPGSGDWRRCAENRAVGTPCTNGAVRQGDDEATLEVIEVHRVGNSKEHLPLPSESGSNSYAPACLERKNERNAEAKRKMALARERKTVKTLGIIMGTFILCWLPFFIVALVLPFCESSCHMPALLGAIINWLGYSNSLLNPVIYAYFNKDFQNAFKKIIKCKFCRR
Summary of the method: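 Rat whole-brain membranes (minus brainstem and cerebellum) in 50 mM Tris pH 8.0 with 120 mM NaCl, 4 mM CaCl2, 4 mM MgCl2 and 10 μM pargyline. Rapid filtration, then scintillation counting. Nonspecific binding defined with 10 μM 5-HT. IC50 by semi-log plot and linear regression.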

Rattus norvegicus [21] = test: Effect evaluated in vivo on 5-HTP accumulation in NE-rich hemispheres at a 0.80 dose uM/kg(po); type: functional; summary of the method: as §1
Rattus norvegicus [22] = test: Effect evaluated in vivo on 5-HTP accumulation in corpus striatum at a dose 3.1 umol/kg (p.o.); type: functional; summary of the method: as §1
Rattus norvegicus [23] = test: Effect evaluated in vivo on 5-HTP accumulation in NE-rich hemispheres at a 3.1 dose uM/kg(sc); type: functional; summary of the method: as §1
Rattus norvegicus [24] = test: Effect evaluated in vivo on 5-HTP accumulation in NE-rich hemispheres at a 50 dose uM/kg(po); type: functional; summary of the method: as §1
Rattus norvegicus [25] = test: Effect evaluated in vivo on 5-HTP accumulation in limbic system after perioral administration; type: functional; summary of the method: as §1
Rattus norvegicus [26] = test: Effect evaluated in vivo on 5-HTP accumulation in corpus striatum at a dose 50 umol/kg (p.o.); type: functional; summary of the method: as §1
Rattus norvegicus [27] = test: Effect evaluated in vivo on 5-HTP accumulation in corpus striatum at a dose 12.5 umol/kg (s.c.); type: functional; summary of the method: as §1
Rattus norvegicus [28] = test: Effect evaluated in vivo on 5-HTP accumulation in corpus striatum at a dose 3.1 umol/kg (s.c.); type: functional; summary of the method: as §1
Rattus norvegicus [29] = test: Effect evaluated in vivo on 5-HTP accumulation in corpus striatum at a dose 12.5 umol/kg (p.o.); type: functional; summary of the method: as §1
Rattus norvegicus [30] = test: Effect evaluated in vivo on 5-HTP accumulation in NE-rich hemispheres at a 3.1 dose uM/kg(po); type: functional; summary of the method: as §1
Rattus norvegicus [31] = test: Effect evaluated in vivo on 5-HTP accumulation in NE-rich hemispheres at a 12.5 dose uM/kg(sc); type: functional; summary of the method: as §1
Rattus norvegicus [32] = test: Effect evaluated in vivo on 5-HTP accumulation in limbic system at a dose 3.1 umol/kg (p.o.); type: functional; summary of the method: as §3

D(2) dopamine receptor, sequence (P61169 whole entry): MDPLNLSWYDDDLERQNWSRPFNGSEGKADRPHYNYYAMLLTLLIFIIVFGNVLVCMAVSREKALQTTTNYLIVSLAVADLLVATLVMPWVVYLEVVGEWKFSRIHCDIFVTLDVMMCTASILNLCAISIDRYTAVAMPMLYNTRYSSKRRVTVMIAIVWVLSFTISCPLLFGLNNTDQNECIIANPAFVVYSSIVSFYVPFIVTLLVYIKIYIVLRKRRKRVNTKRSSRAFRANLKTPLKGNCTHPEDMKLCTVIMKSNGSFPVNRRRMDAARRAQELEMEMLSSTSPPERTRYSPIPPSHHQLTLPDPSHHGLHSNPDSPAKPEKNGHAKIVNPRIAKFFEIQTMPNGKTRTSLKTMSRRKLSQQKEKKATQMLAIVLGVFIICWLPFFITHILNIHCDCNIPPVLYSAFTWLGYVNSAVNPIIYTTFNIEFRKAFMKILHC

COc1cccc2c1CCN(CC1CC1)CC2
ED50 (Rattus norvegicus [1]): 1.7 µmol/kg | Control (Rattus norvegicus [2]): 84% | Control (Rattus norvegicus [3]): 42% | Control (Rattus norvegicus [4]): 88% | Control (Rattus norvegicus [5]): 43% | ED50 (Rattus norvegicus [6]): 2.5 µmol/kg | IC50 (D(2) dopamine receptor): 7.6 µM | Control (Rattus norvegicus [7]): 102% | Control (Rattus norvegicus [8]): 83% | ED50 (Rattus norvegicus [9]): 7 µmol/kg | Control (Rattus norvegicus [10]): 101% | ED50 (Rattus norvegicus [11]): 6.5 µmol/kg | Locomotor activity (Rattus norvegicus [12]): 31 | ED50 (Rattus norvegicus [13]): 4 µmol/kg | Control (Rattus norvegicus [14]): 89% | Control (Rattus norvegicus [15]): 67% | Control (Rattus norvegicus [16]): 48% | Control (Rattus norvegicus [17]): 56% | Locomotor activity (Rattus norvegicus [18]): 107 | Control (Rattus norvegicus [19]): 95% | IC50 [20]: 0.12 µM | Control (Rattus norvegicus [21]): 102% | Control (Rattus norvegicus [22]): 59% | Control (Rattus norvegicus [23]): 77% | Control (Rattus norvegicus [24]): 50% | ED50 (Rattus norvegicus [25]): 5.5 µmol/kg | Control (Rattus norvegicus [26]): 48% | Control (Rattus norvegicus [27]): 60% | Control (Rattus norvegicus [28]): 68% | Control (Rattus norvegicus [29]): 77% | Control (Rattus norvegicus [30]): 75% | Control (Rattus norvegicus [31]): 85% | Control (Rattus norvegicus [32]): 70%

From ChEMBL document CHEMBL1125331, “6-Hydroxy-3-n-propyl-2,3,4,5-tetrahydro-1H-3-benzazepine and analogs: new centrally acting 5-HT1A receptor agonists” (J Med Chem, 1992)
